ChEMBL document CHEMBL1131430, “Discovery and structure-activity relationship of the first non-peptide competitive human glucagon receptor antagonists” (J Med Chem, 1998)
pIC50: −log10 of the molar value.

Target: T1, Glucagon receptor (Homo sapiens, UniProt P47871)
Assay: Binding affinity towards cloned human glucagon receptor in BHK cells.
Assay type: cell-based
How it was run: (§1)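 Competition binding on plasma membranes (0.5 μg protein/well) from BHK cells stably expressing recombinant human glucagon receptor, selected with 0.5 mg/mL G-418. Nonspecific binding with 10⁻⁶ M glucagon. Filtration, gamma counting; IC50 mean ± SD, n = 2.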

T1 sequence (P47871 whole entry): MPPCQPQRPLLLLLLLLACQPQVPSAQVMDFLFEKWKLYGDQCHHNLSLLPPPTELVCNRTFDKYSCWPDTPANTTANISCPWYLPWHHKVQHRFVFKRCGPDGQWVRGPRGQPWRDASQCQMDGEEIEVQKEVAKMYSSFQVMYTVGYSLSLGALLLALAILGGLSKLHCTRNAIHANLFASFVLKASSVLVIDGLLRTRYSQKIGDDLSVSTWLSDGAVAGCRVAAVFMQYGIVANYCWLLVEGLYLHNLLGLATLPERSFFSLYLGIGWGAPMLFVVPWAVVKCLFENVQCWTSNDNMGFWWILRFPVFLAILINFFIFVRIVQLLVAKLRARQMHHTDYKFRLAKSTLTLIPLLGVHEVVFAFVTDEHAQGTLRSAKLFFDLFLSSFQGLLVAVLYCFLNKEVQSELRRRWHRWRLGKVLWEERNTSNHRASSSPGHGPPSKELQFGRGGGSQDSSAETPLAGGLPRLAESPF

Row | pIC50 | Structure (SMILES)
1 | 4.26 | O=C(CSc1nnc(-c2ccccc2)[nH]1)c1ccc(O)c(O)c1
2 | < 3.30 | O=C(CCCSc1nc2ccccc2[nH]1)c1ccc(O)c(O)c1
3 | 5.27 | CC(C)(C)c1ccc2nc(SCC(=O)c3ccc(O)c(O)c3)[nH]c2c1
4 | 4.80 | COC(=O)c1cccc(COc2ccc3[nH]c(SCC(=O)c4ccc(O)c(O)c4)nc3c2)c1
5 | < 3.30 | O=C(O)c1ccc(C(=O)CSc2nc3ccccc3[nH]2)cc1
6 | < 3.30 | Oc1ccc(C(O)CSc2nc3ccccc3[nH]2)cc1Cl (stereo not drawn)
7 | 3.74 | O=C(CSc1nc(-c2ccccc2)c(-c2ccccc2)[nH]1)c1ccc(O)c(O)c1
8 | < 3.30 | CCCC(Sc1nc2ccccc2[nH]1)C(=O)c1ccc(O)c(O)c1 (stereo not drawn)
9 | 3.42 | O=C(CSc1nc2ccccc2[nH]1)c1cccc(O)c1
10 | 4.14 | O=C(CSc1nc2ccccc2s1)c1ccc(O)c(O)c1
11 | < 3.30 | Oc1ccc(/C(CSc2nc3ccccc3[nH]2)=N\OCc2ccccc2)cc1Cl
12 | 4.26 | O=C(CSc1nc2ccc([N+](=O)[O-])cc2[nH]1)c1ccc(O)c(O)c1
13 | 4.02 | O=C(O)c1cccc(COc2ccc3[nH]c(SCC(=O)c4ccc(O)c(O)c4)nc3c2)c1
14 | 3.80 | O=C(CSc1ccc2ccccc2n1)c1ccc(O)c(O)c1
15 | < 3.30 | O=C(CSc1nc2ccccc2[nH]1)c1ccc(Cl)c(Cl)c1

The remaining lines, values behind:

Row | Structure (SMILES) | pIC50
16 | Cn1c(SCC(=O)c2ccc(O)c(O)c2)nc2ccccc21 | < 3.30
17 | COc1ccc(C(=O)CSc2nc3ccccc3[nH]2)cc1OC | < 3.30
18 | O=C(CSc1nc2ccccc2[nH]1)c1ccc(O)c(Cl)c1 | 4.92
19 | O=C(O)c1cccc(C(=O)CSc2nc3ccccc3[nH]2)c1 | < 3.30
20 | O=C(CSc1nc2ccccc2o1)c1ccc(O)c(O)c1 | 3.60
21 | O=C(CSc1nc2ccccc2[nH]1)c1cc(O)cc(O)c1 | < 3.30
22 | O=C(CSc1nc2cc(OCc3ccccc3)ccc2[nH]1)c1ccc(O)c(O)c1 | 4.74
23 | O=C(CSc1ncc[nH]1)c1ccc(O)c(O)c1 | < 3.30
24 | COc1ccc2[nH]c(SCC(=O)c3ccc(O)c(O)c3)nc2c1 | 4.38
25 | O=C(CSc1nc2ccccc2[nH]1)c1ccccc1 | < 3.30
26 | COC(=O)c1cccc(COc2ccc3[nH]c(SCC(=O)c4ccc(O)c(Cl)c4)nc3c2)c1 | 5.04
27 | O=C(CSc1nc2cc(Cl)c(Cl)cc2[nH]1)c1ccc(O)c(O)c1 | 4.70
28 | O=C(CSc1nc2ccccc2[nH]1)c1ccc(O)c(C(=O)O)c1 | 3.70
29 | CO/N=C(/CSc1nc2ccccc2[nH]1)c1ccc(O)c(Cl)c1 | < 3.30
30 | O/N=C(/CSc1nc2ccccc2[nH]1)c1ccc(O)c(Cl)c1 | < 3.30
31 | COc1cc(C(=O)CSc2nc3ccccc3[nH]2)ccc1O | 4.39
32 | O=C(CSc1nc2ccccc2[nH]1)c1ccc(O)cc1 | < 4.22

Target: T1, Glucagon receptor
Assay: Compound was evaluated for its binding affinity towards cloned human Glucagon receptor in BHK cells
Assay type: cell-based
How it was run: as §1

Row | pIC50 | Structure (SMILES)
33 | 4.70 | O=C(CSc1nc2ccccc2[nH]1)c1ccc(O)c(O)c1
